Several values for one entry are separate records, joined by “and”; a condition that tells them apart may be missing. Equal values may be shown once.
What was measured:
H1 histone = H1 histone binding by steady-state fluorescence quenching; conditions: 300 K, ±2σ
[1] = target: human serum albumin (HSA) (Homo sapiens, UniProt P02768); assay: HSA binding by steady-state fluorescence quenching; conditions: 300 K, ±2σ
Outline: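 Human serum albumin (5 μM, 3 mL, freshly prepared in buffer) was titrated with successive additions of test compound stock at 300 K. Excitation was 283 nm and emission was read at 372 nm, with slits of 1 and 5 nm. Fluorescence was inner-filter corrected. KSV came from the Stern–Volmer equation; Ka and n came from log[(F0−F)/F] versus log[Q]. Performed in triplicate.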

[2] = literature value for comparison; cited from earlier work
[3] = 40 mg kg^–1; cited from earlier work

Sequence of human serum albumin (HSA) (P02768 25-609): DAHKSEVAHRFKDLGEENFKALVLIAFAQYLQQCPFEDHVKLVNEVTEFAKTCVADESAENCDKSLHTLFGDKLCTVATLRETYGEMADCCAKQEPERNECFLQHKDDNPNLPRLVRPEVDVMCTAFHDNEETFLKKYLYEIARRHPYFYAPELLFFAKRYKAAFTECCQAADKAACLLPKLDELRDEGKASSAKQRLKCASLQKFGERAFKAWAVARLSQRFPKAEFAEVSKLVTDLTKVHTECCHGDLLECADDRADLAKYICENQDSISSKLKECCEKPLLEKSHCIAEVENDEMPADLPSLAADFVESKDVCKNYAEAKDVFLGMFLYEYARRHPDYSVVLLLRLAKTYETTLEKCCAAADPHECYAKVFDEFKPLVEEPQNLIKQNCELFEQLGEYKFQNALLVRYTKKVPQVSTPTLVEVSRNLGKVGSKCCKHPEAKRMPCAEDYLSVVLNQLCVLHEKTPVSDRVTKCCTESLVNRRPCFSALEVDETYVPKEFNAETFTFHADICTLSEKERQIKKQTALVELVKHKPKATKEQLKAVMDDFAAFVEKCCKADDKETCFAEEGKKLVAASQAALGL

Row | SMILES | KSV × 10^–3 (Stern-Volmer constant), H1 (H1 histone) | n (number of binding sites), H1 (H1 histone) | KSV × 10^–3 (Stern-Volmer constant), HSA [1] | n (number of binding sites), HSA [1] | AUCtotal [2] | CLapp [2] | Vd [2] | t1/2e [2] | tmax [3]
1 | Cc1ccc(C(C)C)cc1.[Cl][Ru]([Cl])[PH]12CN3CN(CN(C3)C1)C2 [RAPTA-C] | 1.85 ± 0.21 × 10^–3 | 1.06 ± 0.03 | 7.06 ± 1.37 × 10^–3 | 0.87 ± 0.04 | 891 μg h L^–1 | 0.009 L h^–1 | 0.153 L | 11.47 h | –
2 | [Cl][Ru]([Cl])([Cl])[Cl].[Na+].c1ccc2[nH]ncc2c1.c1ccc2[nH]ncc2c1 [KP-1339/IT139, sodium trans-[tetrachloridobis(1H-indazole)ruthenate(III)]] | – | – | – | – | – | – | – | – | 2.5 h
3 | N.N.[Cl][Pt][Cl] [cisplatin] | 2.28 ± 0.59 × 10^–3 | 0.48 and 0.48 ± 0.14 | 0.58 ± 0.14 × 10^–3 | 1.18 ± 0.21 | – | – | – | – | –
